D1 allo mod: D1 dopamine receptor (human) allosteric modulation. 5.9% of 58,000 active. B-score at 10 µM. P21728. AID 641. HEK293 D1, CRE-luciferase, dopamine EC30 potentiation; actives deviate in either direction;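 active = luminescence count or its row- and column-corrected plate score outside the 99.7% band of the plate's sample wells, on either side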
Target sequence (P21728 whole entry, looked up): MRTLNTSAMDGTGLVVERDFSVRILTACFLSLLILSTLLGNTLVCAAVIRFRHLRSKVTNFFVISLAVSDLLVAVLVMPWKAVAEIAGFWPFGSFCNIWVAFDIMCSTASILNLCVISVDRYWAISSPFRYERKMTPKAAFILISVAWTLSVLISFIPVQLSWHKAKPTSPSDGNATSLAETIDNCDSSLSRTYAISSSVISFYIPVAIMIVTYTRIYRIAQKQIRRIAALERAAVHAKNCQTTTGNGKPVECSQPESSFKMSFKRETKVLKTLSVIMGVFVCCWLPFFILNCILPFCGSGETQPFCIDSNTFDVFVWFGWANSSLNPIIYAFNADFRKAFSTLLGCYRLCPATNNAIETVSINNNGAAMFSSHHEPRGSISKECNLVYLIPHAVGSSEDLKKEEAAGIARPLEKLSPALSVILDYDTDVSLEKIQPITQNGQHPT
Jurkat viability: reduces viability or proliferation of Jurkat cells; inhibition, % at 4 µM; AID 463; Jurkat E6.1 viability, ATP luminescence, 48 h; 1.2% of 56,000 active;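 active = inhibition above the mean inhibition of all tested compounds plus 3 SD, cut at about 28% in these data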
M1 agonist: activates the M1 muscarinic receptor; 3% of 64,000 active; AID 626; CHO-M1 cells, Fluo-4 calcium fluorescence, agonist mode; active compounds read high; B-score at 10 µM;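 active = fluorescence rise, raw or as B-score row- and column-corrected plate score, outside the 99.7% band of its plate's samples, either direction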
M1 antagonist: M1 muscarinic receptor (rat) antagonism. P08482. B-score at 10 µM. CHO-M1 cells, Fluo-4 calcium, ACh EC80 antagonist mode; active compounds read low. AID 628. 3.4% of 64,000 active;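 active = calcium fluorescence response, raw or row-and-column corrected B-score, differing from the plate sample mean either way at a set confidence level, mostly lower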
HEK293 NFkB inh: lowers PMA/ionomycin-induced NF-kB signal in HEK293 cells | 0.21% of 62,000 active | AID 465 | inhibition, % at 3 µM | HEK-293 NF-kB luciferase reporter, luminescence;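 active = inhibition above the mean of all tested compounds plus 3 SD, cut at about 40% in these data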
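System – HEK-293 cells with stable firefly luciferase reporter driven by four HIV NF-kB elements · Doses – one dose, 3 µM · Schedule – 1 h compound pre-incubation, 16 h PMA/ionomycin at 37 °C · Technique – luminescence from luciferase substrate reagent · Measure – percent inhibition normalized per plate to DMSO and reference-inhibitor controls · Replicates – tested once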
mHtt clearance: compounds clearing mutant huntingtin protein; HeLa Exon1htt(103Q)mCFP, aggregate imaging; zero = plate's median compound well; 0.42% of 47,000 active; inhibition, % at 1.5 µM;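 active = inhibition of aggregate fluorescence above about 70%, also judged a hit by eye on the cell image, limit read from the data, passing the limit was not always enough; inconclusive = no rule stated for this call; inactive = not judged a hit on image review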;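 note: cells exposed to compound for three days before fixation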
M1 ag confirm: confirmation of rat M1 muscarinic receptor agonists; fluorescence change (max-min) at 10 µM; CHO-M1 cells, Fluo-4 calcium fluorescence, agonist mode; actives lie on both sides; 19% of 1,700 active; shares compounds with M1 agonist;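 active = fluorescence change differs from the solvent-only DMSO control mean at a set confidence level in both duplicate runs; inconclusive = differs from solvent-only control mean in just one of two runs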;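 note: an EC20 dose of acetylcholine follows compound addition during the same imaging run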
M4 ag counter: activates rat M4 receptor in counter-screen for M1 agonists | shares compounds with M1 agonist | CHO M4/Gqi5 cells, Fluo-4 calcium fluorescence, agonist mode; actives lie on both sides | fluorescence change (max-min) at 10 µM | 9% of 1,700 active;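 active = fluorescence change differing from the plate's solvent-only control wells at 99.7% confidence in both duplicates, whether higher or lower; inconclusive = differs from solvent controls in only one of two duplicates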
Large screens that a line does not name were inactive (follow-up assays come after a bar, where shown). In the library only some 9.5% were active in any assay of this set; here they are far more common.

COc1ccc(S(=O)(=O)n2nc(OC(=O)c3c(-c4ccccc4Cl)noc3C)cc2N)cc1	none (no result: mHtt clearance)
CCOc1ccc2nc(N3CCC(C(=O)N4CCN(c5ncccn5)CC4)CC3)sc2c1	none (no result: mHtt clearance)
Cc1ccc(S(=O)(=O)Cc2ccc(C(=O)N3CCN(c4cc(C)ccc4C)CC3)o2)cc1	none
Cc1cc(NC(=O)Cc2ccccc2)nc2c1c(=O)oc1ccccc12	none (no result: D1 allo mod, Jurkat viability, M1 agonist, M1 antagonist, HEK293 NFkB inh)
Cc1oc(-c2ccc(Cl)cc2)nc1CN1CCC(C(=O)N2CCc3ccccc3C2)CC1	M1 agonist 5.7, M1 antagonist -3.7 (no result: mHtt clearance) | M1 ag confirm inconclusive | M4 ag counter inactive
CCC(C)(C)NC(=O)C(c1ccco1)N(C(=O)Cn1nnc2ccccc21)c1ccc2c(c1)OCO2 (centres undefined)	M1 agonist 17, mHtt clearance inconclusive | M1 ag confirm -32 | M4 ag counter inconclusive
COc1ccc(-c2nnc3ccc(SCC(=O)N4CCCCC4)nn23)cc1OC	M1 agonist -3.48 (no result: mHtt clearance) | M1 ag confirm inactive | M4 ag counter inactive
O=c1c(-c2nc3ccccc3o2)c2oc3ccccc3n2c2ccccc12	M1 agonist 12, M1 antagonist -4.7 | M1 ag confirm inconclusive | M4 ag counter inactive
CC(=O)N1CC=C2C(C#N)=C(N)C(C#N)(C#N)C(C)C2C1 (centres undefined)	none (no result: mHtt clearance)
Cc1cc(C(F)(F)F)nn1Cc1n[nH]c(=S)n1Cc1ccccc1	none (no result: D1 allo mod, Jurkat viability, M1 agonist, M1 antagonist, HEK293 NFkB inh)
COc1cccc(C2C=C(c3ccc(OC)cc3OC)Nc3nnnn32)c1 (centres undefined)	Jurkat viability 41, M1 agonist 3.3 (no result: mHtt clearance) | M1 ag confirm inactive | M4 ag counter inactive
COc1cccc(-c2nc(CS(=O)CC(=O)NCc3ccccc3)c(C)o2)c1 (centres undefined)	none (no result: mHtt clearance)
CSc1ccc(C2C(C#N)=C(N)Oc3c2ccc(=O)c2c(C)oc(C)c32)cc1 (centres undefined)	M1 agonist 7.17 | M1 ag confirm inactive | M4 ag counter inactive
CC(C)N(C(=O)NC(=O)NCC1CCCO1)S(C)(=O)=O (centres undefined)	none
CSc1cccc(NS(=O)(=O)c2ccc3c(c2)oc(=O)n3C)c1	M1 agonist -4 | M1 ag confirm inactive | M4 ag counter inactive
COc1ccc(S(=O)(=O)N2CCCC2C(=O)Nc2ccc(C(C)=O)cc2)cc1 (centres undefined)	none (no result: mHtt clearance)
O=C(CSCc1c(F)cccc1Cl)NCc1ccco1	M1 agonist 1.5 | M1 ag confirm inactive | M4 ag counter inactive
Cc1cccc(N2C(=O)c3cccc4c(N(C)CCO)ccc(c34)C2=O)c1	M1 agonist 351, M1 antagonist -14 (no result: D1 allo mod) | M1 ag confirm 1544 | M4 ag counter 1425
O=c1cc(CSc2nnc(-c3cccs3)n2Cc2ccccc2)nc2sc3ccccc3n12	Jurkat viability 71, M1 agonist 4.2 | M1 ag confirm inactive | M4 ag counter inactive
Clc1ccc(-n2nnnc2SCc2c(-c3ccccc3)nc3sccn23)cc1	none (no result: mHtt clearance)
C/C(N)=C(/C#N)C(=O)CSc1nc2cc(Cl)ccc2s1	M1 agonist 5.06 (no result: mHtt clearance) | M1 ag confirm inactive | M4 ag counter inactive
COc1ccccc1NC(=O)C1=C(C)Nc2nc(-c3cccs3)nn2C1c1cccc(O)c1 (centres undefined)	M1 agonist 8.5 (no result: mHtt clearance) | M1 ag confirm inconclusive | M4 ag counter inconclusive
COc1ccc(OC)c(Nc2cc(C(=O)NCCCN3CCOCC3)c3ccccc3n2)c1	M1 agonist 7.5 (no result: mHtt clearance) | M1 ag confirm -26 | M4 ag counter -79
CCCCCCc1cc2cc(C(=O)NC)c(=N)oc2cc1O	M1 agonist 401, M1 antagonist -15 (no result: D1 allo mod, Jurkat viability, HEK293 NFkB inh) | M1 ag confirm 3193 | M4 ag counter 2756
CCOC(=O)c1c(=O)n(O)c2ccc(C)cc2[n+]1[O-]	none (no result: mHtt clearance)
CC(C)Cn1c2c(c(O)c(C(=O)Nc3ncccc3O)c1=O)CCCC2	none (no result: mHtt clearance)
COc1ccccc1S(=O)(=O)Cc1ccc(C(=O)N2CCN(c3cccc(Cl)c3)CC2)o1	Jurkat viability 81, M1 agonist 9.5 (no result: mHtt clearance) | M1 ag confirm -26 | M4 ag counter inactive
Cc1c(C(=O)NCCN2CCOCC2)oc2ccc(S(=O)(=O)N3CCCCCC3)cc12	none (no result: Jurkat viability, mHtt clearance)
COCCNC(=O)c1c(N)n(CCC2=CCCCC2)c2nc3ccccc3nc12	M1 agonist 6.2 (no result: Jurkat viability, HEK293 NFkB inh, mHtt clearance) | M1 ag confirm inactive | M4 ag counter inactive
Cc1ccc2c(COn3nnc4ccc(S(=O)(=O)N(C)C)cc43)cc(=O)oc2c1C	M1 agonist 21 (no result: mHtt clearance) | M1 ag confirm inactive | M4 ag counter inactive
CCCc1cc(=O)oc2cc(C)cc(O)c12	none (no result: D1 allo mod, Jurkat viability, M1 agonist, M1 antagonist, HEK293 NFkB inh)
COc1ccc(S(=O)(=O)N(Cc2cc3ccc(OC)cc3[nH]c2=O)CC2COCCO2)cc1 (centres undefined)	M1 agonist 4.9 | M1 ag confirm inactive | M4 ag counter inconclusive
CCNc1cccc2c1C(=O)N(C)C2=O	M1 agonist 179 (no result: mHtt clearance) | M1 ag confirm 928 | M4 ag counter 935
Nc1nnc(N2CCc3ccccc32)s1	M1 agonist 3.37 (no result: mHtt clearance) | M1 ag confirm inconclusive | M4 ag counter -71.9
Cc1ccc(-n2c(O)c(/C=N/n3cnnc3)c3ccccc3c2=O)cc1	M1 agonist 26 (no result: mHtt clearance) | M1 ag confirm 121 | M4 ag counter inactive
O=c1c2c3c(sc2nc2n1CCCCC2)CCCC3	none (no result: M1 agonist, M1 antagonist, mHtt clearance)
Cc1oc2nc(SCC(=O)N3CCCCC3)nc(N)c2c1C	none (no result: mHtt clearance)
COc1cccc(C2C=C(c3cccs3)Nc3ncnn32)c1OC (centres undefined)	M1 agonist 8.1 (no result: mHtt clearance) | M1 ag confirm inactive | M4 ag counter inactive
CCOC(=O)N1CCN(C(=O)c2cc(-c3ccc(OCC)cc3)nc3ccccc23)CC1	Jurkat viability 87, M1 agonist 8.7 | M1 ag confirm inconclusive | M4 ag counter inactive
CCc1cc2c(C)cc(=O)oc2cc1OC(=O)C1CCCN1C(=O)OC(C)(C)C (centres undefined)	none (no result: D1 allo mod)
CCN(CC(=O)Nc1ccc2c(c1)CCC2)Cc1nc2ccccc2c(=O)[nH]1	none (no result: D1 allo mod)
Cc1ccc(C2C(C#N)=C(N)SC(N)=C2C#N)c(C)c1	M1 agonist 11 (no result: mHtt clearance) | M1 ag confirm inactive | M4 ag counter inactive
COc1cccc(C(=O)OCc2ccccc2C#N)c1O	M1 agonist -2.2 (no result: mHtt clearance) | M1 ag confirm -27 | M4 ag counter -79
Cc1ccc(-c2noc(CCC(=O)Nc3ccc(C)cn3)n2)cc1	none
C/C(O)=c1/ccc2cccc3nc(C)nc1c23	M1 agonist 114 (no result: D1 allo mod) | M1 ag confirm 896 | M4 ag counter 814
CCOc1ccc(NC(=O)C2CSC(c3ccncc3)=N2)cc1 (centres undefined)	none (no result: mHtt clearance)
COc1cc2[nH]c(=O)n(CCCCCC(=O)N3CCN(c4ccccc4)CC3)c(=O)c2cc1OC	M1 agonist 2.82 (no result: D1 allo mod, Jurkat viability, mHtt clearance) | M1 ag confirm inactive | M4 ag counter inactive
Cc1ccc(C)c(-n2nnnc2SCC(=O)NCCC2=CCCCC2)c1	none (no result: D1 allo mod, mHtt clearance)

Source: PubChem BioAssay
